Data as given in ChEMBL document CHEMBL1137670, “First occurrence of an IMP metallo-beta-lactamase in Aeromonas caviae: IMP-19 in an isolate from France” (2007).
Values after ≈ are worked out from the molar mass of the structure shown.

Assays:
Type in all cases: functional
[1] = test system: Aeromonas caviae; assay: Antimicrobial activity against Aeromonas caviae A324R by disk diffusion method
Procedure, shortened: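 Disk diffusion per CLSI criteria, read as inhibition zone diameter in mm.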

[2] = test system: Escherichia coli; assay: Antimicrobial activity against Escherichia coli DH5alpha expressing pIP19 containing Aeromonas caviae A324R metallo-beta-lactamase blaIMP-19 gene by broth dilution method
Procedure, shortened: (§1)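 Beta-lactam MICs by standard broth dilution per CLSI criteria. Recombinant DH5alpha(pIP19) carries blaIMP-19 subcloned into pK18, selected on kanamycin 30 µg/ml plus ceftazidime 4 µg/ml. DH5alpha(pJDB2) carries the 35 kb native plasmid extracted by alkaline lysis.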

[3] = test system: Aeromonas caviae; assay: Antimicrobial activity against Aeromonas caviae A324R expressing metallo-beta-lactamase IMP-19 by broth dilution method; procedure, shortened: as §1
[4] = test system: Escherichia coli; assay: Antimicrobial activity against Escherichia coli DH5alpha expressing pJDB2 containing Aeromonas caviae A324R metallo-beta-lactamase gene by broth dilution method; procedure, shortened: as §1
[5] = test system: Escherichia coli; assay: Antimicrobial activity against Escherichia coli DH5alpha by broth dilution method; procedure, shortened: as §1

| Compound | diameter of the inhibition zone (DIZ) [1] [mm] | MIC [2] [µg/mL] | MIC [3] [µg/mL] | MIC [4] [µg/mL] | MIC [5] [µg/mL] |
| --- | --- | --- | --- | --- | --- |
| C[C@H]1[C@H](NC(=O)/C(=N\OC(C)(C)C(=O)O)c2csc(N)n2)C(=O)N1S(=O)(=O)O [AZTREONAM] | 24 | 256 (≈ 588 µM) | 512 (≈ 1180 µM) | 256 (≈ 588 µM) | – |
| Cc1nnc(SCC2=C(C(=O)O)N3C(=O)[C@@H](NC(=O)Cn4cnnn4)[C@H]3SC2)s1 [CEFAZOLIN] | – | 256 (≈ 563 µM) | 1020 (≈ 2250 µM) | 256 (≈ 563 µM) | ≤ 1 |
| CO[C@@]1(NC(=O)Cc2cccs2)C(=O)N2C(C(=O)O)=C(COC(N)=O)CS[C@@H]21 [CEFOXITIN] | – | 512 (≈ 1200 µM) | 512 (≈ 1200 µM) | 256 (≈ 599 µM) | 2 (≈ 4.68 µM) |
| CC(C)(O/N=C(\C(=O)N[C@@H]1C(=O)N2C(C(=O)[O-])=C(C[n+]3ccccc3)CS[C@H]12)c1csc(N)n1)C(=O)O [CEFTAZIDIME] | – | 512 (≈ 937 µM) | 1020 (≈ 1870 µM) | 128 (≈ 234 µM) | 4 (≈ 7.32 µM) |
| O=C(O)[C@H]1/C(=C/CO)O[C@@H]2CC(=O)N21 [CLAVULANIC ACID] | – | 8 (≈ 40.2 µM) | 16 (≈ 80.3 µM) | 4 (≈ 20.1 µM) | 0.5 (≈ 2.51 µM) |
| C[C@@H](O)[C@H]1C(=O)N2C(C(=O)O)=C(SCCNC=N)C[C@H]12 [IMIPENEM ANHYDROUS] | 27 | 0.25 (≈ 0.835 µM) | 8 (≈ 26.7 µM) | 0.25 (≈ 0.835 µM) | – |
| C[C@@H](O)[C@H]1C(=O)N2C(C(=O)O)=C(S[C@@H]3CN[C@H](C(=O)N(C)C)C3)[C@H](C)[C@H]12 [MEROPENEM] | – | 512 (≈ 1340 µM) | 1020 (≈ 2670 µM) | 256 (≈ 668 µM) | ≤ 1 |
| CCN1CCN(C(=O)N[C@@H](C(=O)N[C@@H]2C(=O)N3[C@@H]2SC(C)(C)[C@@H]3C(=O)O)c2ccccc2)C(=O)C1=O [PIPERACILLIN] | – | 2 (≈ 3.86 µM) | 256 (≈ 495 µM) | 8 (≈ 15.5 µM) | 1 (≈ 1.93 µM) |
| C[C@]1(Cn2ccnn2)[C@H](C(=O)O)N2C(=O)C[C@H]2S1(=O)=O [TAZOBACTAM] | – | 0.5 (≈ 1.67 µM) | 1 (≈ 3.33 µM) | 0.5 (≈ 1.67 µM) | ≤ 0.25 |
| CC1(C)S[C@@H]2[C@H](NC(=O)[C@H](C(=O)O)c3ccsc3)C(=O)N2[C@H]1C(=O)O [TICARCILLIN] | – | 1020 (≈ 2660 µM) | 2050 (≈ 5330 µM) | 512 (≈ 1330 µM) | 4 (≈ 10.4 µM) |
